Results reported in the EternaBench riboswitch data.

System: MS2 coat protein
Assay: apparent Kd, MS2 coat protein; higher = weaker binding; RNA-MaP array; FMN 200 µM where present
Procedure, shortened: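 Stalled E. coli RNA polymerase transcribed each design on Illumina sequencing-chip clusters. The clusters were titrated with SNAP-549-labelled MS2 coat protein, starting at 0.7 or 1.5 nM and doubling up to 3 µM, first without ligand and then with constant ligand, in 100 mM Tris-HCl pH 7.5, 80 mM KCl, 4 mM MgCl2, BSA, DTT, yeast tRNA and Tween-20. Green signal was normalised to red-channel RNA signal and to the control-cluster median Fmax. The apparent Kd is the median of filtered binding-curve fits made for each cluster.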

[1] = designed as: ON switch for flavin mononucleotide, no ligand
[2] = ligand present: flavin mononucleotide, designed as: ON switch for flavin mononucleotide
[3] = designed as: OFF switch for flavin mononucleotide, no ligand
[4] = ligand present: flavin mononucleotide, designed as: OFF switch for flavin mononucleotide

Sequence	apparent Kd [1]	apparent Kd [2]	apparent Kd [3]	apparent Kd [4]
GACAUGGUCCAGAAGGGCUAUUUAUUUAAUUAUUAUUUAGAACAGCAUAGCAGGAUAUGGUUAACAUGAGGAUCACCCAUGUUC	26.2 nM	20.8 nM	–	–
GUAAAGUGAGGAUAUGGUAAAUUAAUUAUUUAGUAAUUAAUCCAGAAGGCACAUGAGGAUCACCCAUGUAAAUG	–	–	30.7 nM	51.4 nM
AUUUUAAUAUAGGAUAUCGAAUUUAUUAUUUAACGAGAAGGAUAAACAUGAGGAUCACCCAUGUGGUAUCAUGG	–	–	126 nM	117 nM
CCUACCUUCACAGGAUAUGCUAUCCUUUGGGUAGCAGAAGGGUGAUAACAUGAGGAUCACCCAUGUGGUAGGCCCGGUGACGGG	1300 nM	105 nM	–	–
GGACAUUUACAGAAGGGCAAAUUUUAUAGUGAAUAUUUAGUUCUGAUUUGCAGGAUAUGUGGAACAUGAGGAUCACCCAUGUCC	13.8 nM	6.71 nM	–	–
AUGGUUCACUCAGGAUAUGUAUCACCUCGUUACCAACAUGAGGAUCACCCAUGUCCGUGGCUCGGACAGAAGGGAGAAGAACCG	581 nM	232 nM	–	–
UUAUGAGAGCAGGAUAUCUUAUAUUUGUAUUAAAGAGAAGGGCUCACAUGAGGAUCACCCAUGUGGUCCUAGAU	–	–	51.6 nM	431 nM
AAAACAGAUGGAGGAUAUAGUGUAUGGGCCGUAACGGGAGUAUCGCGCAGACUAGAAGGCCAUUUACAUGAGGAUCACCCAUGU	164 nM	56.5 nM	–	–
UGAGUAGCGUAACAACGCACAUGAGGAUCACCCAUGUCUACACAGGAUAUGCGACGCUCCAGUUAGCAGAAGGGUGAACUCAAA	78.7 nM	138 nM	–	–
UGGCUACAUGAGGAUCACCCAUGUCAGGAUAUGCCGUUGGAUUGACUUCGUCGUUCGGGUAGAAGGGACUGCGU	–	–	43.3 nM	54.9 nM
UCCUCGAUGUAGAAGGCCGCGUCCGGCUCACGCGGAGGAUAUACAUGAGGAUCACCCAUGUGUCUGUGGCUAAUAUGGUACGGA	–	–	120 nM	14.4 nM
CGCAAAGAUGGGUUUAAUGGAGCAUAGGAUAUGCUUGUACAUGAGGAUCACCCAUGUAAUAUUGUGCAGAAGGGUGCAUUUGCG	293 nM	74.3 nM	–	–
GGGUUUGGAGGAUAUACAUGAGGAUCACCCAUGUAGGGUUUGGGUAUUCCCGGGCCCUGUAGAAGGCCGGGCCC	–	–	16.6 nM	20.4 nM
AGAAACCAAGGAUAUACAUGAGGAUCACCCAUGUUAGCGUGCAUGCCCUGCCUCAGCUGUAGAAGGUGGACGCC	–	–	25.9 nM	28.8 nM
CCAAUUCUGGCAUCCUUAUUACAUGAGGAUCACCCAUGUUGUGAGGAUAUCCCAACCCACGGUCAGGAGAAGGCACAAAGAGGG	–	–	4.9 nM	5.01 nM
AUUUAAUUUAAUAAGAUCACAUGAGGAUCACCCAUGUAUAUAUAGGAUAUCAGCUCGAUUAGAGCUGAGAAGGAUAUAUACUAU	–	–	383 nM	322 nM
UGAUAGGACAGAGGAUAUACGGAUAGGAUCUACUAUCUUUCUCAAAUAACAUGAGGAUCACCCAUGUAGAAGGCUGUCCUAUCU	–	–	23.2 nM	119 nM
UGCUACGUUUCGUAGCAGCUAGGUGAGGAUAUUCAAUUUUUCACAUGAGGAUCACCCAUGUAUGUGAAGAAGGCGCCUAGAAAG	12.3 nM	5.26 nM	–	–
UAUAUAAUUAAGAGCUGGCUCAAAACAUGAGGAUCACCCAUGUAGGAUAUCAGCACGAUAAGUGCUGAGAAGGACAUCCAGCUC	–	–	16.9 nM	24.5 nM
UUACGUCCCGUUUACAUGAGGAUCACCCAUGUCGAAAGAGCGUAGGAUAUGCUACCUAGUUGGUAGCAGAAGGAUGCAACGUCG	25.2 nM	37.5 nM	–	–
AAGAAGCUCACAGGAUAUCAGUAUAUGCGAUCACACGUAUUAAUGAACUGCUGAGAAGGGUGAGACAUGAGGAUCACCCAUGUA	446 nM	238 nM	–	–
AUGUUACAUGAGGAUCACCCAUGUGAGGAUAUGUGUAUCCCUAAAAAAGUGUGGGACCAUAGAAGGUACUUGGA	–	–	59.2 nM	58.6 nM
UCGACCCUAGGAUAUACAUGAGGAUCACCCAUGUUUGUCGAAGAACGAACAGUCCUCAGUAGAAGGAGGACGAA	–	–	22.3 nM	23.8 nM
